The text below walks through data of ChEMBL document CHEMBL1138004, “Small molecule antagonists of the CCR2b receptor. Part 2: Discovery process and initial structure-activity relationships of diamine derivatives” (Bioorg Med Chem Lett, 2004).

The target in test [1] is T1, C-C chemokine receptor type 2 (Homo sapiens, UniProt P41597). As to the kind of experiment: Concentration required to inhibit [125I]MCP-1 binding to Chemokine receptor 2B. The essentials: (§1)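 Radioligand binding with THP-1 cells as the receptor source and human 125I-MCP-1 as the tracer. Inhibition of tracer binding by test compounds was measured.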
Target sequence in this assay (P41597 whole entry): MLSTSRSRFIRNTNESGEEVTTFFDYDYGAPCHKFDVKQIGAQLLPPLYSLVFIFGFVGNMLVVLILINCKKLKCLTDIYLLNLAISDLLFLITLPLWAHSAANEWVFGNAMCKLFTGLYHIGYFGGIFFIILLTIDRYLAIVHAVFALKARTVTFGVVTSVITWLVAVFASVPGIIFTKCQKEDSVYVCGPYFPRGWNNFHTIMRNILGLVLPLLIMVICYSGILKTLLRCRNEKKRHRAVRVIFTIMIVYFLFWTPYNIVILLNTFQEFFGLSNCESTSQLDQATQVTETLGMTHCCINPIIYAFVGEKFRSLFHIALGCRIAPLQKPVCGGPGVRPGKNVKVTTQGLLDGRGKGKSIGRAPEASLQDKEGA
The target in test [2] is T1, C-C chemokine receptor type 2. Put plainly: Inhibition of [125I]MCP-1 binding to Chemokine receptor 2B; not active. The essentials:
as §1
Target sequence in this assay (P41597 whole entry): as above

Test [3] has the same target. The following applies: 10 uM.
Target sequence in this assay (P41597 whole entry, looked up): as the sequence (P41597 whole entry) above

The molecule `O=C(CNC(=O)c1cccc(C(F)(F)F)c1)NC[C@H]1CCCN1Cc1ccc(Cl)cc1` yielded an IC50 in test [1] of 0.57 µM.
As to `Cc1csc(C(=O)NNC(=O)CN2CCC(NCCC(c3ccccc3)c3ccccc3)C2)c1` (stereo not given), the IC50 in test [1] was determined as 17 µM.
Same read-out and setting: next, `O=C(CCCC(=O)c1ccccc1)NC1CCN(Cc2ccc(Cl)cc2)C1` (stereo not given): 11 µM.
Same read-out and setting: next, `O=C(CCNC(=O)c1ccccc1)NC1CCN(Cc2ccc(Cl)cc2)C1` (stereo not given): 22 µM; `O=C(CNC(=O)c1cccc(C(F)(F)F)c1)NC1CCCN(Cc2ccc(Cl)cc2)C1` (stereo not given): 0.66 µM.
Turning to `Cc1cccc(C(=O)NCC(=O)NC2CCCN(Cc3ccc(Cl)cc3)C2)c1` (stereo not given), the IC50 in test [1] was 17 µM.
The same measure, in the same setting: next, `O=C(CCNC(=O)c1ccccc1)NCC1CCN(Cc2ccc(Cl)cc2)CC1`: 64 µM.
On the same count and under the same terms, next, `Cc1csc(C(=O)NNC(=O)CNC2CCN(CCC(c3ccccc3)c3ccccc3)C2)c1` (stereo not given): 33 µM.
Same read-out and setting: next, `O=C(CCCC(=O)c1ccccc1)NC1CCCN(Cc2ccc(Cl)cc2)C1` (stereo not given): 87 µM.
Consider `O=C(CNC(=O)c1cccc(C(F)(F)F)c1)N[C@H]1CCN(Cc2ccc(Cl)cc2)C1`, for which the IC50 in test [1] is 1.2 µM.
For the molecule `O=C(CNC(=O)c1ccccc1)NC1CCCN(Cc2ccc(Cl)cc2)C1` (stereo not given), the IC50 entry in test [2] was “Not Active”.
As for `O=C(CNC(=O)c1cccc(C(F)(F)F)c1)NC1CCN(Cc2ccc(Cl)cc2)C1` (stereo not given), the IC50 in test [1] is 0.37 µM.
The same measure, in the same setting: next, `Cc1cccc(C(=O)NCC(=O)NC2CCN(Cc3ccc(Cl)cc3)C2)c1` (stereo not given): 6.9 µM; `O=C(CCNC(=O)c1ccccc1)NC1CCCN(Cc2ccc(Cl)cc2)C1` (stereo not given): 74 µM; `O=C(CCCC(=O)c1ccccc1)NCC1CCN(Cc2ccc(Cl)cc2)CC1`: 50 µM.
The same measure, in the same setting: next, `O=C(CNC(=O)c1ccccc1)NC1CCN(Cc2ccc(Cl)cc2)C1` (stereo not given): 42 µM; `Cc1cccc(C(=O)NCC(=O)NCC2CCCN2Cc2ccc(Cl)cc2)c1` (stereo not given): 14 µM; `Cc1csc(C(=O)NNC(=O)CNC2CCN(Cc3ccc(Cl)cc3)C2)c1` (stereo not given): 41 µM.
In turn, `O=C(CNC(=O)c1cccc(C(F)(F)F)c1)N[C@@H]1CCN(Cc2ccc(Cl)cc2)C1` had an inhibition in test [3] of 49%. The IC50 in test [1] was found to be 0.18 µM.
In test [1], `O=C(CCCC(=O)c1ccccc1)NCC1CCCN1Cc1ccc(Cl)cc1` (stereo not given) yielded an IC50 of 19 µM.
Same read-out and setting: next, `O=C(CNC(=O)c1ccccc1)NCC1CCN(Cc2ccc(Cl)cc2)CC1`: 11 µM; `Cc1csc(C(=O)NNC(=O)CN2CCC(NCc3ccc(Cl)cc3)C2)c1` (stereo not given): 7.8 µM.
The same measure, in the same setting: the result for `O=C(CNC(=O)c1cccc(C(F)(F)F)c1)NCC1CCCN1Cc1ccc(Cl)cc1` (stereo not given) reads 2.3 µM; that for `O=C(CNC(=O)c1cccc(C(F)(F)F)c1)NCC1CCN(Cc2ccc(Cl)cc2)CC1`, 0.7 µM; that for `O=C(CCNC(=O)c1ccccc1)NCC1CCCN1Cc1ccc(Cl)cc1` (stereo not given), 40 µM.
`Cc1cccc(C(=O)NCC(=O)NCC2CCN(Cc3ccc(Cl)cc3)CC2)c1` returned an IC50 in test [1] of 5.5 µM.
Take `O=C(CNC(=O)c1ccccc1)NCC1CCCN1Cc1ccc(Cl)cc1` (stereo not given): the IC50 in test [1] was 66 µM. This IC50 lies about 12-fold higher than the previous one.
As to `Cc1csc(C(=O)NNC(=O)CN2CCCC2CNCCC(c2ccccc2)c2ccccc2)c1` (stereo not given), the IC50 in test [1] was determined as 26 µM. Compared with the last molecule, the IC50 is about 2.5-fold lower.
Consider `O=C(CNC(=O)c1cccc(C(F)(F)F)c1)NC[C@@H]1CCCN1Cc1ccc(Cl)cc1`, for which, in test [1], the IC50 was determined as 3.1 µM.
